Source: ChEMBL document CHEMBL4251654, “Structure-based design of human immuno- and constitutive proteasomes inhibitors” (Eur J Med Chem, 2018)

Tests used:
[1] = molecular target: T1, Proteasome Macropain subunit MB1 (Homo sapiens, UniProt P28074); assay: Inhibition of human 20S constitutive proteasome beta-5 using Suc-LLVY-AMC as substrate incubated for 15 mins measured for 45 mins by fluorescence assay
T1 sequence (P28074 whole entry): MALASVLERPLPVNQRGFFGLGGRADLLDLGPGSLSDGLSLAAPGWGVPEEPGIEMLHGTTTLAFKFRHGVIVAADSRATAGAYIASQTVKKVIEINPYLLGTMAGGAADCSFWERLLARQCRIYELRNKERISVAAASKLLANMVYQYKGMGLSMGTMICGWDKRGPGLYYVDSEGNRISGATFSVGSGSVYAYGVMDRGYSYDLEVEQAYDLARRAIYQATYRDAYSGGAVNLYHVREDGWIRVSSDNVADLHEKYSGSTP
Procedure, shortened: (§1)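 Human 20S cCP or iCP (0.3 nM) was exposed to compound (0.001-50 μM) for 15 min in pH 8 buffer of 20 mM Tris-HCl, 10% glycerol, 0.01% SDS, 2% DMSO. Suc-LLVY-AMC at 20 μM followed. Fluorescence (ex 360/em 460 nm) was read 45 min at 37 °C versus untreated enzyme.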

[2] = molecular target: T2, Proteasome subunit beta type-8 (Homo sapiens, UniProt P28062); assay: Inhibition of human 20S immunoproteasome beta-5 using Suc-LLVY-AMC as substrate incubated for 15 mins measured for 45 mins by fluorescence assay; procedure, shortened: as §1
T2 sequence (P28062 whole entry): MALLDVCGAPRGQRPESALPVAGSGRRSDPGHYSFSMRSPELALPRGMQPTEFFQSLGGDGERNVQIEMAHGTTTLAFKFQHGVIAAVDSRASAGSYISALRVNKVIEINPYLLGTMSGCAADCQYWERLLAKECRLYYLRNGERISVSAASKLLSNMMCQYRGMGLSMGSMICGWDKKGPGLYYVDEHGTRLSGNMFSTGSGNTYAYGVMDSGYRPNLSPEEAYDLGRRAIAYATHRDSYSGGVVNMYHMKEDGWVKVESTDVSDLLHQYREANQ

[3] = molecular target: T3, Proteasome Macropain subunit MB1 (Homo sapiens) (UniProt P28074); assay: Inhibition of human 20S constitutive proteasome beta-5 at 50 uM using Suc-LLVY-AMC as substrate incubated for 15 mins measured for 45 mins by fluorescence assay relative to control; procedure, shortened: as §1
T3 sequence (whole entry): T1 sequence (P28074 whole entry)

[4] = molecular target: T4, Proteasome subunit beta type-8 (Homo sapiens) (UniProt P28062); assay: Inhibition of human 20S immunoproteasome beta-5 at 50 uM using Suc-LLVY-AMC as substrate incubated for 15 mins measured for 45 mins by fluorescence assay relative to control; procedure, shortened: as §1
T4 sequence (whole entry): T2 sequence (P28062 whole entry)

[5] = molecular target: T5, Proteasome subunit beta type-9 (Homo sapiens, UniProt P28065); assay: Inhibition of human 20S immunoproteasome beta-1 using Ac-PAL-AMC as substrate incubated for 15 mins measured for 45 mins by fluorescence assay
T5 sequence (P28065 whole entry): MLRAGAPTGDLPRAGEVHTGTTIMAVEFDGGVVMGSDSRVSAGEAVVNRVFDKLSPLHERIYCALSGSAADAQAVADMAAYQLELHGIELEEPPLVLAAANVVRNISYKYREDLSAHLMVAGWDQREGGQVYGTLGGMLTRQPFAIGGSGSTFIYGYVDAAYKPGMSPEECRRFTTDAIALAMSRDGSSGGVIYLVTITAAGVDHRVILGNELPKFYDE
Procedure, shortened: (§2)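 Human 20S immunoproteasome (0.3 nM) was given 15 min with compound (0.001-50 μM) in pH 8 buffer of 20 mM Tris-HCl, 10% glycerol, 0.01% SDS, 2% DMSO. Ac-PAL-AMC at 50 μM was the substrate. Fluorescence (ex 360/em 460 nm) was followed 45 min at 37 °C relative to control.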

[6] = molecular target: T6, Proteasome component C5 (Homo sapiens) (UniProt P20618); assay: Inhibition of human 20S constitutive proteasome beta-1 at 50 uM using Z-LLE-betaNA as substrate incubated for 15 mins measured for 45 mins by fluorescence assay relative to control
T6 sequence (whole entry): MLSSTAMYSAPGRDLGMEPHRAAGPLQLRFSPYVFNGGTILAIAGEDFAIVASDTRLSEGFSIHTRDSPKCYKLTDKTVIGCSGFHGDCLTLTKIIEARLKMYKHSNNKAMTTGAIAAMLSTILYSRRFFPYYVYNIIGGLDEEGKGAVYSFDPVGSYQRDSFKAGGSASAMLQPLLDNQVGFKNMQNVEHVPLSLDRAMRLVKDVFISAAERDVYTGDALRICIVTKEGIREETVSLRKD
Procedure, shortened: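 Human 20S constitutive proteasome, 0.3 nM, was preincubated 15 min with compound (0.001-50 μM) in pH 8 Tris-HCl 20 mM, 10% glycerol, 0.01% SDS, 2% DMSO. Z-LLE-βNA at 50 μM was added. βNA fluorescence (ex 340/em 404 nm) was monitored 45 min at 37 °C against an untreated control.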

[7] = molecular target: T7, Proteasome subunit beta type-9 (Homo sapiens) (UniProt P28065); assay: Inhibition of human 20S immunoproteasome beta-1 at 50 uM using Ac-PAL-AMC as substrate incubated for 15 mins measured for 45 mins by fluorescence assay relative to control; procedure, shortened: as §2
T7 sequence (whole entry): T5 sequence (P28065 whole entry)

Huh-7 = assay: Cytotoxicity against human HuH7 cells assessed as reduction in cell viability after 48 hrs by Hoechst 33342 staining based HCS assay; type: functional; details: huh-7
Procedure, shortened: (§3)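 Cells were grown at 37 °C, 5% CO2 in medium with 10% FBS, 1% penicillin-streptomycin, 2 mM glutamine: DMEM for HuH7, MDA-MB-231 and fibroblasts, EMEM for Caco2, McCoy's for HCT116, RPMI for PC3 and NCI-H727. 4000 cells/well were seeded and dosed 24 h later at 0.1-25 μM final, from DMSO stocks. After 48 h they were fixed in ethanol/acetic acid and Hoechst-stained nuclei were counted by imaging. Survival is relative to DMSO. EC50 came from dose-response curves.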

Caco-2 = assay: Cytotoxicity against human Caco2 cells assessed as reduction in cell viability after 48 hrs by Hoechst 33342 staining based HCS assay; type: functional; procedure, shortened: as §3
MDA-MB-231 = assay: Cytotoxicity against human MDA-MB-231 cells assessed as reduction in cell viability after 48 hrs by Hoechst 33342 staining based HCS assay; type: functional; procedure, shortened: as §3
HCT-116 = assay: Cytotoxicity against human HCT116 cells assessed as reduction in cell viability after 48 hrs by Hoechst 33342 staining based HCS assay; type: functional; procedure, shortened: as §3
PC-3 = assay: Cytotoxicity against human PC3 cells assessed as reduction in cell viability after 48 hrs by Hoechst 33342 staining based HCS assay; type: functional; procedure, shortened: as §3
NCI-H727 = assay: Cytotoxicity against human NCI-H727 cells assessed as reduction in cell viability after 48 hrs by Hoechst 33342 staining based HCS assay; type: functional; procedure, shortened: as §3
MCF7 = assay: Cytotoxicity against human MCF7 cells assessed as reduction in cell viability after 48 hrs by Hoechst 33342 staining based HCS assay; type: functional
Fibroblast = assay: Cytotoxicity against human fibroblasts assessed as reduction in cell viability at 25 uM after 48 hrs by Hoechst 33342 staining based HCS assay
[8] = molecular target: T8, Proteasome subunit beta type-10 (Homo sapiens, UniProt P40306); assay: Inhibition of human 20S immunoproteasome beta-2 using BocLRR-AMC as substrate incubated for 15 mins measured for 45 mins by fluorescence assay
T8 sequence (P40306 whole entry): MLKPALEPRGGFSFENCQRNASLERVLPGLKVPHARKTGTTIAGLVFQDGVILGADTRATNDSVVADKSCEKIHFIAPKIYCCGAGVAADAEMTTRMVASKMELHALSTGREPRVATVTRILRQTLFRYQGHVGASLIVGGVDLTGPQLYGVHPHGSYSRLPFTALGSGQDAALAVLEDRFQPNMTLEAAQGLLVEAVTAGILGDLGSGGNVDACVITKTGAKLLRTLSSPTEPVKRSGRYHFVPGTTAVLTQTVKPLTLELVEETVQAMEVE

[9] = molecular target: Proteasome Macropain subunit (Homo sapiens) (UniProt P49721); assay: Inhibition of human 20S constitutive proteasome beta-2 at 50 uM using BocLRR-AMC as substrate incubated for 15 mins measured for 45 mins by fluorescence assay relative to control
Sequence of Proteasome Macropain subunit (Homo sapiens) (P49721 whole entry): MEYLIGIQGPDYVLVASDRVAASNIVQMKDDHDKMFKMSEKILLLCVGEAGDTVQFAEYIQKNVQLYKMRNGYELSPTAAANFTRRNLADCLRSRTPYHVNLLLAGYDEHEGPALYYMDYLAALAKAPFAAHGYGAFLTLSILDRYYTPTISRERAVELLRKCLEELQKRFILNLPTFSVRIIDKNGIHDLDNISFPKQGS
Procedure, shortened: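 Purified human 20S proteasome (cCP or iCP), 0.3 nM, preincubated 15 min with compound (0.001-50 μM) in pH 8 buffer of 20 mM Tris-HCl, 10% glycerol, 0.005% Triton X-100, 2% DMSO. Then Boc-LRR-AMC at 50 μM was added. AMC fluorescence (ex 360/em 460 nm) was followed 45 min at 37 °C. Activity is relative to an untreated control.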

[10] = molecular target: T9, Proteasome subunit beta type-10 (Homo sapiens) (UniProt P40306); assay: Inhibition of human 20S immunoproteasome beta-2 at 50 uM using BocLRR-AMC as substrate incubated for 15 mins measured for 45 mins by fluorescence assay relative to control
T9 sequence (whole entry): T8 sequence (P40306 whole entry)

[11] = Homo sapiens, Caco-2, 48 h, read-out: EC50
[12] = Homo sapiens, MDA-MB-231, 48 h, read-out: EC50
[13] = Homo sapiens, HCT-116, 48 h, read-out: EC50
[14] = Homo sapiens, PC-3, 48 h, read-out: EC50
[15] = Homo sapiens, MCF7, 48 h, read-out: EC50

Structure (SMILES)	IC50 [1] [µM]	IC50 [2] [µM]	inhibition [3] [%]	inhibition [4] [%]	IC50 [5] [µM]	inhibition [6] [%]	inhibition [7] [%]	IC50 [8] [µM]	inhibition [9] [%]	inhibition [10] [%]	EC50 (Huh-7)	EC50 (Caco-2; caco-2)	EC50 (NCI-H727; nci-h727)	Activity (Fibroblast)	EC50 (MDA-MB-231; [12]) [µM]	EC50 (HCT-116; [13]) [µM]	EC50 (PC-3; [14]) [µM]	EC50 (MCF7; [15]) [µM]	other results
C[C@H](NC(=O)[C@H](Cc1ccc(OCc2ccccc2)cc1)NC(=O)OC(C)(C)C)C(=O)N[C@@H](C[C@]1(O)C(=O)Nc2ccccc21)C(=O)NCc1ccccc1											Not Active	Not Active	Not Active	Non-Toxic		32		26	EC50 (MDA-MB-231; mda-mb-231): Not Active; EC50 (PC-3; pc-3): Not Active
C[C@H](NC(=O)[C@H](Cc1ccc(OCc2ccccc2)cc1)NC(=O)OC(C)(C)C)C(=O)N[C@@H](C[C@]1(O)C(=O)Nc2ccccc21)C(=O)NCC(C)(C)C	11.3	12.6	> 85	> 85	21	> 85	> 85	30	> 85	> 85									
CC(C)(C)OC(=O)N[C@@H](Cc1ccc(OCc2ccccc2)cc1)C(=O)NCC(=O)N[C@@H](C[C@]1(O)C(=O)Nc2ccccc21)C(=O)NCc1ccccc1	6.2	7.8	> 85	> 85	12.6	> 85	> 85	8.9	> 85	> 85									
C[C@H](NC(=O)Cc1cccc(Oc2ccccc2)c1)C(=O)N[C@@H](C[C@]1(O)C(=O)Nc2ccccc21)C(=O)NCc1ccccc1	0.35	0.26	> 85	> 85	14	> 85	> 85	14.3	> 85	> 85									

Now from value to molecule, other results behind:

IC50 [1] [µM]	IC50 [2] [µM]	inhibition [3] [%]	inhibition [4] [%]	IC50 [5] [µM]	inhibition [6] [%]	inhibition [7] [%]	IC50 [8] [µM]	inhibition [9] [%]	inhibition [10] [%]	Structure (SMILES)	EC50 (Huh-7)	EC50 (Caco-2; caco-2)	EC50 (NCI-H727; nci-h727)	Activity (Fibroblast)	EC50 (MDA-MB-231; [12]) [µM]	EC50 (HCT-116; [13]) [µM]	EC50 (PC-3; [14]) [µM]	EC50 (MCF7; [15]) [µM]	other results
1.48	1.6	> 85	> 85	16.1	> 85	> 85				CC(C)(C)OC(=O)N[C@@H](Cc1ccc(OCc2ccccc2)cc1)C(=O)N[C@@H](CC(N)=O)C(=O)N[C@@H](C[C@]1(O)C(=O)Nc2ccccc21)C(=O)NCc1ccccc1	Not Active	Not Active	Not Active	Non-Toxic					EC50 (MDA-MB-231; mda-mb-231): Not Active; EC50 (HCT-116; hct-116): Not Active; EC50 (PC-3; pc-3): Not Active; EC50 (MCF7; mcf7): Not Active
0.0071	0.0102	> 85	> 85	23.8	> 85	> 85	6.6	> 85	> 85	C[C@@H](O)[C@@H](NC(=O)c1ccc(OCc2ccccc2)cc1)C(=O)N[C@@H](C[C@]1(O)C(=O)Nc2ccccc21)C(=O)NCc1ccccc1	Not Active			Non-Toxic	0.7	0.2	0.4	0.7	EC50 (Caco-2; [11]): 5 µM; EC50 (NCI-H727; Homo sapiens, NCI-H727, 48 h, read-out: EC50): 2 µM
0.125	0.2	> 85	> 85	8.8	> 85	> 85	5.8	> 85	> 85	C[C@H](O)[C@@H](NC(=O)[C@H](Cc1ccc(OCc2ccccc2)cc1)NC(=O)OC(C)(C)C)C(=O)N[C@@H](C[C@]1(O)C(=O)Nc2ccccc21)C(=O)NCc1ccccc1	Not Active		Not Active	Non-Toxic	9	9	10	9	EC50 (Caco-2; [11]): 32 µM
0.113	0.17	> 85	> 85	52	> 85	> 85	28.3	> 85	> 85	C[C@H](NC(=O)c1ccc(OCc2ccccc2)cc1)C(=O)N[C@@H](C[C@]1(O)C(=O)Nc2ccccc21)C(=O)NCc1ccccc1	Not Active	Not Active	Not Active	Non-Toxic	23	10	24	21	
